Source: ChEMBL document CHEMBL3272032, “Antifolate studies. Activities of 40 potential antimalarial compounds against sensitive and chlorguanide triazine resistant strains of folate-requiring bacteria and Escherichia coli” (J Med Chem, 1977)
Active and inactive are the calls of the source. The calls are words filed in the database; no cut-off is given here.

Assays:
[1] = tested on: Escherichia coli; assay: Antibacterial activity against sensitive Escherichia coli ATCC 10536 assessed as reduction in growth in presence of p-aminobenzoic acid; type: functional, organism-based
Method in brief: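 Reversal test. Drug inhibition was challenged with PABA in Sahyun et al. medium plus 0.6% acid-hydrolyzed casein. Growth read as turbidity on a Klett-Summerson colorimeter. Scored as reversal or nonreversal of the drug inhibition.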

[2] = Antibacterial activity against chlorguanide triazine-resistant Pediococcus cerevisiae ATCC 808 assessed as reduction in growth; type: functional
Method in brief: (§1)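 Folate-requiring strains grown in medium with folic acid, 0.002 µg/ml for S. faecium and 0.001 µg/ml for L. casei; P. cerevisiae given folinic acid, 0.001 µg/ml. Resistant substrains came from serial transfer in rising chlorguanide triazine, and the most resistant were used. Compounds tested up to 1000 µg/ml, or 100 µg/ml when supply was limited. Growth read as Klett turbidity; IC50 is the µM concentration giving 50% growth inhibition.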

[3] = tested on: Lacticaseibacillus casei; assay: Antibacterial activity against sensitive Lactobacillus casei ATCC 7469 assessed as reduction; type: functional, organism-based; method in brief: as §1
[4] = tested on: Lacticaseibacillus casei; assay: Antibacterial activity against sensitive Lactobacillus casei ATCC 7469 assessed as reduction in growth in presence of 0.001 ug/ml folic acid; type: functional, organism-based
Method in brief: (§2)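 Folate-requiring strains in the medium of the earlier assay method. Folic acid was 0.002 μg/ml for S. faecium and 0.001 μg/ml for L. casei. Turbidity read on a Klett-Summerson colorimeter. IC50 is the micromolar concentration reducing growth to 50% of control. Top concentration was 1000 μg/ml, or 100 μg/ml if supply was limited.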

[5] = tested on: Escherichia coli; assay: Antibacterial activity against sensitive Escherichia coli ATCC 10536 assessed as reduction in growth; type: functional, organism-based
Method in brief: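 Growth inhibition in Sahyun et al. medium plus 0.6% acid-hydrolyzed casein. Growth read as turbidity on a Klett-Summerson photoelectric colorimeter. IC50 is the micromolar concentration giving 50% growth inhibition. Top concentration was 1000 μg/ml, or 100 μg/ml when compound was limited.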

[6] = tested on: Enterococcus faecium; assay: Antibacterial activity against sensitive Streptococcus faecium ATCC 8043 assessed as reduction in growth in presence of 0.002 ug/ml folic acid; type: functional, organism-based; method in brief: as §2
[7] = tested on: Plasmodium berghei; assay: Antimalarial activity against Plasmodium berghei infected in sc dosed mouse assessed as dose required to survivors for period of 60 days; type: functional
Method in brief: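 Mice infected with a blood-induced P. berghei inoculum were given one subcutaneous dose in peanut oil. Survivors at 60 days counted as cured. The minimum curative dose is the lowest dose that cured any mouse.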

[8] = tested on: Enterococcus faecium; assay: Antibacterial activity against chlorguanide triazine-resistant Streptococcus faecium ATCC 8043 assessed as reduction in growth; type: functional, organism-based; method in brief: as §1
[9] = tested on: Enterococcus faecium; assay: Antibacterial activity against sensitive Streptococcus faecium ATCC 8043 assessed as reduction in growth; type: functional, organism-based; method in brief: as §1
[10] = Antibacterial activity against sensitive Pediococcus cerevisiae ATCC 808 assessed as reduction; type: functional
Method in brief: (§3)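 P. cerevisiae grown with folinic acid at 0.001 μg/ml in the earlier-described medium. Turbidity read on a Klett-Summerson colorimeter. IC50 is the micromolar concentration reducing growth to 50% of control. Top concentration was 1000 μg/ml, or 100 μg/ml when supply was limited.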

[11] = tested on: Enterococcus faecium; assay: Fold increase in resistance, ratio of IC50 for chlorguanide triazine-resistant Streptococcus faecium ATCC 8043 to IC50 for sensitive Streptococcus faecium ATCC 8043; type: functional
Method in brief: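 Resistant S. faecium substrain raised by serial transfer in increasing chlorguanide triazine. IC50 (µM, 50% growth inhibition by turbidity) was found for resistant and parent strains in folic acid (0.002 µg/ml) medium. Fold increase taken as IC50 resistant / IC50 sensitive.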

[12] = tested on: Pediococcus; assay: Fold increase in resistance, ratio of IC50 for chlorguanide triazine-resistant Pediococcus cerevisiae ATCC 808 to IC50 for sensitive Pediococcus cerevisiae ATCC 808; type: functional
Method in brief: (§4)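 Resistant substrains were made by serial transfer in rising concentrations of cycloguanil, and the most resistant isolate of each organism was used. Both strains were assayed turbidimetrically under identical conditions. FIR = IC50 of the resistant strain divided by IC50 of the sensitive parent.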

[13] = tested on: Lacticaseibacillus casei; assay: Antibacterial activity against chlorguanide triazine-resistant Lactobacillus casei ATCC 7469 assessed as reduction in growth; type: functional, organism-based; method in brief: as §1
[14] = tested on: Lacticaseibacillus casei; assay: Fold increase in resistance, ratio of IC50 for chlorguanide triazine-resistant Lactobacillus casei ATCC 7469 to IC50 for sensitive Lactobacillus casei ATCC 7469; type: functional; method in brief: as §4
[15] = tested on: Pediococcus; assay: Antibacterial activity against sensitive Pediococcus cerevisiae ATCC 808 assessed as reduction in growth in presence of 0.001 ug/ml folinic acid; type: functional; method in brief: as §3
[16] = tested on: Lacticaseibacillus casei; assay: Antibacterial activity against chlorguanide triazine-resistant Lactobacillus casei ATCC 7469 assessed as reduction in growth in presence of 0.001 ug/ml folic acid; type: functional, organism-based; method in brief: as §1
[17] = tested on: Enterococcus faecium; assay: Antibacterial activity against chlorguanide triazine-resistant Streptococcus faecium ATCC 8043 assessed as reduction in growth in presence of 0.002 ug/ml folic acid; type: functional, organism-based; method in brief: as §1
[18] = tested on: Plasmodium berghei; assay: Antimalarial activity against Plasmodium berghei infected in sc dosed mouse assessed as active dose required to increase of 100% in mean survival time; type: functional; conditions: read-out: MED
Method in brief: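 Mice received a standard blood-induced P. berghei inoculum and were then treated with one subcutaneous dose of compound suspended in peanut oil. The minimum active dose is the lowest dose that raised mean survival time by 100%.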

[19] = tested on: Pediococcus; assay: Antibacterial activity against chlorguanide triazine-resistant Pediococcus cerevisiae ATCC 808 assessed as reduction in growth in presence of 0.001 ug/ml folinic acid; type: functional; method in brief: as §1

SMILES	inhibition [1]	IC50 [2] [µM]	IC50 [3] [µM]	inhibition [4]	IC50 [5] [µM]	inhibition [6]	MCD [7] [mg/kg]	IC50 [8] [µM]	IC50 [9] [µM]	IC50 [10] [µM]	Ratio IC50 [11]	Ratio IC50 [12]	IC50 [13] [µM]	Ratio IC50 [14]	inhibition [15]	inhibition [16]	inhibition [17]	minimal effective dose [18] [mg/kg]	inhibition [19]
N=C(N)N/N=C(\c1ccc(F)cc1)c1ccc(C(F)(F)F)cc1	Active	21	31	Active	17	Active	160	35	64	22	0.6	1	30	1	Active	Active	Active	40	Active
CCc1nc(N)nc(N)c1-c1ccc(Cl)cc1 [PYRIMETHAMINE]	Active	12	5.1	inactive	76	inactive	40	10.5	0.008	4	1300	3	0.24	0.05	inactive	inactive	inactive	10	inactive
O=C1C(O)=C(CCCCCCCCC2CCCCC2)C(=O)c2ccccc21 [MENOCTONE]		570	61	Active	> 2700	Active	160	394	407	1000	1	0.6	19	0.3	Active	Active	Active	40	Active
CCN1CCCC(Nc2cc(C)nc(NC(=N)Nc3ccc(Cl)c(Cl)c3)n2)C1 (configuration not stated)	Active	39	65.1	Active	85	Active	40	121	227	32	0.53	1	55.7	0.85	Active	Active	Active	20	Active
ClC(Cl)(Cl)c1ccc(C(Cl)(Cl)Cl)cc1	Active	2000	1000	Active	262	Active	640	1900	2000	959	1	2	990	1	Active	Active	Active	640	Active
CC1(C)N=C(N)N=C(N)N1c1ccc(Cl)cc1 [CYCLOGUANIL]		900	16.3	inactive	> 3470	inactive	40	3300	0.017	35	194000	26	2400	147	inactive	inactive	inactive	20	inactive
N=C(N)NC(=O)Nc1ccc([N+](=O)[O-])cc1		197	157	Active	> 4480	Active	640	2500	1300	83	2	2	1800	12	Active	Active	Active	640	Active
CN1CCCCC1CNc1nc(-c2ccc(Cl)c(Cl)c2)nc(C(Cl)(Cl)Cl)n1 (configuration not stated)		3.8	3	Active		Active	320	128	132	4.9	0.97	1	3.2	1.1	Active	Active	Active	160	Active
